Assay results published in PubChem BioAssay AID504383 (The Scripps Research Institute Molecular Screening Center, 2011).
Out of some 2,500 compounds screened, about 1,200 (48%) were called active. The set was probably picked from earlier hits. The list shows a part of the results. Values without a mark were called inactive.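 How the source made its calls: active means mean activation above the low control average plus 3 SD, as set in the primary screen (cut at about 12% in these data); inactive means the rest.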

target: Troponin I, cardiac muscle (Homo sapiens) + Troponin T, cardiac muscle (Homo sapiens) + Troponin C, slow skeletal and cardiac muscles (Homo sapiens) (UniProt P19429+P45379+P63316); experiment: cardiac RTF calcium sensitivity activators, confirmation, biochemical, IANBD-TnC fluorescence, triplicate (AID 504383); details: IANBD-labeled cardiac RTF, Ca2+ sensitivity fluorescence; at 7.2 µM; active compounds read high; scaled from EC20 to saturating calcium; tested at EC20 calcium, 0.472 mM;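 further: 0% = DMSO at 0.472 mM calcium and 100% = DMSO at 2.9 mM calcium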
Method in brief: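 System: Labelled thin filament complex | Technique: Filament fluorescence intensity | Benchmarks: Low control EC20 calcium, high control EC100 calcium | Timing: 15 min at 25 °C | Compound dosing: One dose, 7.2 µM nominal | Probe or stimulus: Ca2+ 0.472 mM, EC20 level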

Row | SMILES | activation
1 | Clc1ccc(-n2cc(-c3ccc(Br)cc3)[n+]3c2CCCCC3)cc1 | 0.54%
2 | CCSc1nnc(-c2sc3nnc(-c4ccccc4)c(-c4ccccc4)c3c2N)o1 | 6.28%
3 | COc1cccc(CNC(=O)CN(C)S(=O)(=O)c2ccc3c(c2)c(=O)n(C)c(=O)n3C)c1 | 11.5%
4 | COc1ccc2ccccc2c1C(O)c1nccn1C (stereo unspecified) | 58% (active)
5 | NC(=O)[C@@H]1CCCNc2c(I)cc([N+](=O)[O-])cc2C(=O)N[C@@H](CCC(=O)O)C(=O)N[C@@H](CO)C(=O)N1 | 6.37%
6 | COc1cccc2c1C(=O)c1c(O)c3c(c(O)c1C2=O)CC(O)(C(C)=O)CC3OC1CC(N(C)C)C(O)C(C)O1 (stereo unspecified) | 6.16%
7 | N#C/C(=C/c1ccc(N2CCOCC2)o1)C(=O)N1CCOCC1 | 10.1%
8 | CCN(CC)Cc1c(O)ccc2c1O/C(=C\C=C\c1ccccc1)C2=O | 13.5% (active)
9 | CN(CC(=O)N1CCN(c2ncccn2)CC1)S(=O)(=O)c1ccc(Cl)cc1 | 4.61%
10 | CC(=O)Nc1sc(/C(C#N)=C\c2cccc(Cl)c2)nc1-c1ccc(C)cc1 | 49.1% (active)
11 | Cc1ccc(NC(=O)c2cc(C(=O)c3cc(Cl)ccc3O)cn(-c3ccc(C)cc3)c2=O)cc1 | 15.1% (active)
12 | Cc1ccc(-c2nc(N)n(C(=O)c3cccnc3)n2)cc1 | 148% (active)
13 | CCN1C(=O)/C(=C\C=C2/C=CC=CN2CC)SC1=S | 431% (active)
14 | O=C(CCC1CCCN(C(=O)c2ccncc2)C1)NCc1ccc(F)c(F)c1 (stereo unspecified) | 3.6%
15 | COc1ccc2nc(-c3ccccn3)[nH]c2c1 | 93.2% (active)
16 | CCOc1cccc2c1OC(c1cc(OC)c(OC)c(OC)c1)N1N=C(c3ccc(C)o3)CC21 (stereo unspecified) | 11.7% (active)
17 | CCC(=Cc1ccccc1OC)c1ccncc1 | 17.2% (active)
18 | CCn1c(NC(=O)Nc2cccc(C)c2C)cc2sccc21 | 12.6% (active)
19 | O=C1NC(=NCc2ccccc2)S/C1=C\c1ccccc1 | 50.1% (active)
20 | COc1ccc2noc3c2c1C(=O)c1ccccc1-3 | 3.9%
21 | CNC(=S)N1N=C(c2ccc(Br)cc2)CC1c1ccc(N(C)C)cc1 (stereo unspecified) | 31% (active)
22 | CC(NC(=O)CN1CCC(C(N)=O)CC1)c1ccccc1 (stereo unspecified) | 5.31%
23 | O=C1C2C3C=CC(C4CC34)C2C(=O)N1/N=C/c1ccc(-c2ccc(F)cc2[N+](=O)[O-])o1 (stereo unspecified) | 23.2% (active)
24 | Cc1ccc(C(=O)NCC(=O)OCC(=O)c2ccc(Cl)s2)cc1 | 232% (active)

Row | SMILES | activation
25 | CC1CC(C)CN(C(=O)Cn2c(-c3nonc3N)nc3ccccc32)C1 (stereo unspecified) | 4.8%
26 | O=C(C1=NN(c2ccccc2)C2C(=O)N(c3ccccc3Cl)C(=O)C12)c1ccccc1 (stereo unspecified) | 13.6% (active)
27 | Cc1ccc2c(c1)N(CC(=O)N1CCCc3ccccc31)C(=O)C(C)O2 (stereo unspecified) | 21.6% (active)
28 | CCN(C(=O)CN1CCCc2cc(C)ccc21)c1c(N)n(Cc2ccccc2)c(=O)[nH]c1=O | 6.97%
29 | COCCn1c(-c2ccc(C)cc2)nc2oc3cc(OC)ccc3c(=O)c2c1=O | 10.7%
30 | CCOC(=O)CN1C(=O)N[C@@H](c2cccc(C(F)(F)F)c2)C(C(=O)OC)=C1C | 1.28%
31 | CCOc1nc(OCC)c2[nH]c(C(=O)O)c(Br)c2n1 | 4.87%
32 | O=C(O)c1cc(NCc2ccc(F)cc2)ccc1N1CCOCC1 | 91.3% (active)
33 | O=c1nc2c(O)cccn2c2c1c(=O)[nH]c1ccccc12 | 11.7% (active)
34 | CN1c2ccccc2C(O)=C(C(=S)Nc2ccc(F)c(Cl)c2)S1(=O)=O | 54.4% (active)
35 | CCN(CC)c1ccc2cc(C=O)c(=O)oc2c1 | 17% (active)
36 | O=C(O)CCC(=O)Nc1cc(C(F)(F)F)cc(C(F)(F)F)c1 | 30.5% (active)
37 | O=c1cc2oc3cc(O)c(O)cc3c(-c3ccccc3O)c-2cc1O | 16.1% (active)
38 | CCN(CC)c1ccc2cc(C(C)=O)c(=O)oc2c1 | 0.78%
39 | CC(C)c1ccc(NS(=O)(=O)c2cccc3cccnc23)cc1 | 446% (active)
40 | CCN(CC)c1ccc(/C=C2/C(=O)c3ccc(C(=O)O)cc3C2=O)cc1 | 21.9% (active)
41 | O=C(Nc1ccc(F)cc1)OCCN1CCN(Cc2ccccc2)CCC1=O | 5.99%
42 | COc1ccccc1N1CCN(c2ccc([N+](=O)[O-])cc2Cl)CC1 | 90.7% (active)
43 | Cc1cc(/C=C2\SC(=S)N(C)C2=O)c(C)n1-c1ccccc1O | 33% (active)
44 | O=C(NCc1ccccc1)C1(c2cccc(F)c2)CCCC1 | 6.54%
45 | COc1ccc(/C(C)=N/N2C(=O)c3ccccc3NC2c2ccc(O)c(OC)c2)cc1 (stereo unspecified) | 9.34%
46 | N#Cc1c(NCCCO)nc(-c2ccccc2)c2c1CCCC2 | 16.7% (active)
47 | O=c1cc(CN2CCCc3ccccc32)nc2sccn12 | 5.39%
48 | Cc1ccc(S(=O)(=O)Nc2nc3ccccc3nc2NCc2ccco2)cc1 | 23.7% (active)

Row | SMILES | activation
49 | CCn1c(CNc2ccc(C(=O)O)cc2)nc2ccccc21 | -2.9%
50 | COc1cc(/C=C2/SC(=S)N(CCC(=O)Nc3ccccc3)C2=O)cc(OC)c1OC | 1.16%
51 | COC(=O)C1=C(O)/C(=C\c2ccc(CNS(=O)(=O)c3ccc(Cl)cc3)o2)N=C1C | 9.05%
52 | COc1ccc2c3c(cccc13)C(=O)CC2 | 18.7% (active)
53 | CCc1ccc[n+](-c2[nH]c(=O)sc2/C=N/NC([S-])=Nc2ccccc2)c1 | 49.2% (active)
54 | CSc1nc2ccccc2n1CC(=O)Nc1c(C)cccc1C | 12.7% (active)
55 | Oc1ccc2ccc3cccc[n+]3c2c1 | 68.4% (active)
56 | COc1ccc(CNc2nn[nH]n2)cc1OC | 18.4% (active)
57 | CCOC(=O)CC1=NS(=O)(=O)c2ccccc2N1 | 9.51%
58 | O=C(NCc1cccc(C(F)(F)F)c1)c1cccc2c1C(=O)c1ccc(N3CCC(Cc4ccccc4)CC3)cc1S2(=O)=O | 8.69%
59 | CCCCC(=O)Nc1ccc(C(=O)Nc2ccc(OC)cc2[N+](=O)[O-])cc1 | 13.3% (active)
60 | Cc1ccnc(N/C=C(\C#N)c2nc(-c3cccc(Br)c3)cs2)c1 | 27.5% (active)
61 | CCOC(=O)Nc1ccc(NCc2ccc(F)cc2)nc1N | 5.72%
62 | CN(C)CCN(C)Cc1c2ccccc2c(CN(C)CCN(C)C)c2ccccc12 | 27.7% (active)
63 | CCn1c(SCC(=O)c2ccc(Cl)cc2)nnc1C(C)C | 13.2% (active)
64 | CCN(CC)c1ccc2cc(S(=O)(=O)c3ccc(Cl)cc3)c(=O)oc2c1 | 372% (active)
65 | C/C(=C\C=C(C#N)C#N)c1cc(C#N)c(N)o1 | 16.3% (active)
66 | COc1ccccc1/C=[N+](\[O-])C1SC(=S)N(C)C1(C)C (stereo unspecified) | 8.76%
67 | COc1ccc(NC(=O)Cc2ccccc2)cn1 | 9.43%
68 | Cc1ccc(NC(=O)C(OC(=O)c2ccc(F)cc2)c2ccccc2)cc1Cl (stereo unspecified) | 8.32%
69 | O=C(N/N=C/c1cccc([N+](=O)[O-])c1)c1cnccn1 | 3.15%
70 | Nc1c(S(=O)(=O)c2ccccc2)c2nc3ccccc3nc2n1/N=C/c1ccco1 | 4.69%
71 | O=C1c2cccc3c(N4CCCCC4)ccc(c23)C(=O)N1c1ccccc1O | -0.04%
72 | COC(=O)c1ccc(NC(=O)c2snnc2-c2ccccc2)cc1 | 11.7% (active)

Row | SMILES | activation
73 | Cc1ccc(/C=C/C(=O)N2CCN(S(=O)(=O)c3ccc(C)c(C)c3)CC2)o1 | 17.9% (active)
74 | Cc1ccc(C)c(N2CCN(C(=O)CN3C(=S)NC(C)(C)CC3C)CC2)c1 (stereo unspecified) | 42.4% (active)
75 | CCCN1C(=O)/C(=C/c2ccc(N3CCOCC3)cc2)NC1=S | 217% (active)
76 | O=C(O)CSc1nc2ccccc2nc1Cc1ccccc1F | 413% (active)
77 | O=C(c1ccc(COc2ccccc2Br)o1)N1N=C(C(F)F)CC1(O)C(F)F (stereo unspecified) | 34.5% (active)
78 | O=C(NCc1ccco1)c1cc(-c2cccc(Cl)c2)on1 | 4.34%
79 | CN(C)c1ccc(/C=C/c2ccc3ccccc3n2)cc1 | 14.9% (active)
80 | COC(=O)c1ccccc1-c1c2ccc(=N)cc-2oc2cc(N)ccc12 | 9.11%
81 | C=CCNc1nnc(SCC(=O)N2CCCCC2)c2ccccc12 | 15.7% (active)
82 | CCN(CC)C1=CC2=CC(=C(C#N)C#N)CCC2CC1 (stereo unspecified) | 1.65%
83 | CC(C)CN1CCN(Cc2cccn2-c2ccc(Cl)cn2)CC1CCO (stereo unspecified) | 155% (active)
84 | O=[N+]([O-])c1ccc(N/N=C/c2ccc(OCc3cccc4ccccc34)cc2)nc1 | 8.03%
85 | CCCN1C(=O)S/C(=C\c2ccc(N3CCOCC3)o2)C1=O | 1.26%
86 | CN(C)c1ccc(/C=C/C(=O)c2cccc(Br)c2)cc1 | 9.43%
87 | CCOC(=O)c1ccc(N2C(=O)C3C(C2=O)C(C(=O)c2ccc(Cl)cc2)N2CCCC32)cc1 (stereo unspecified) | 12.8% (active)
88 | COCCNC(=O)c1c(CS(=O)(=O)c2ccccc2)noc1C(=O)NCc1ccccc1 | -1.16%
89 | Cc1ccc(-c2nc(N)sc2CC(=O)OCC(=O)NCCC(C)C)cc1 | 10.3%
90 | COc1ccc(-n2c(C)cc(/C=C3\SC(=S)NC3=O)c2C)cc1 | 8.15%
91 | CCc1ccc(/C=N/n2c(C)cc(C)c(C#N)c2=O)cc1 | 7.16%
92 | CC(CC(=O)N1CCc2ccccc21)n1cccn1 (stereo unspecified) | 5.25%
93 | O=C1/C(=C\c2cc(Cl)c(O)c(Cl)c2)SC(=S)N1Cc1ccccc1 | -1.15%
94 | CCN(CC)c1ccc(/C=C2\C(=O)c3ccc(C(=O)O)cc3C2=O)cc1 | 28.1% (active)
95 | CN(C)c1ccc(/C=C(\C#N)C(=O)Nc2nc3c(s2)CCN(Cc2ccccc2)C3)cc1 | 6.43%
96 | CCOC(=O)COc1c(Cl)cc(C2NC(=S)NC(c3ccccc3)=C2C(C)=O)cc1OC (stereo unspecified) | 10.2%
